Legend:
[1] = melting temperature; fluorescence melt of hairpins on a sequencing array, two-state fit, raised by 9.35 °C to match UV melts; settings: sodium 0.088 M
Method in brief: (§1)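 Two-state fits, bootstrapped, provided melting temperature and folding enthalpy from Cy3 fluorescence normalised to pre-quench Cy3 and to control constructs. Library hairpins with annealed Cy3 and quencher oligos were imaged on a sequenced MiSeq flow cell in 50 mM Na-HEPES pH 8.0, 25 mM NaCl, at 2.5 °C intervals up to 60 °C. Four replicates were combined with inverse-variance weighting. A 9.35 °C upward shift was applied to fitted temperatures to match UV melts.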

[2] = folding enthalpy; higher = less favourable; fluorescence melt of hairpins on a sequencing array, two-state fit; settings: sodium 0.088 M
Method in brief: as §1

| Sequence | Tm [1] | folding enthalpy [2] |
| --- | --- | --- |
| GAGGTGGGAAACTACCTC (((((.(....).))))) | 49.7 °C | -41.1 kcal/mol |
| GGTAACTCGAAAGAGACC (((..(((....)))))) | 31.3 °C | -14.5 kcal/mol |
| GGCGGTGGAAACATCGCC ((((.((....)).)))) | 63.1 °C | -38.6 kcal/mol |
| GTAAAGTCGAAAGACTAC (((..(((....)))))) | 31.9 °C | -11.7 kcal/mol |
| GATCTCCGAAAGGACATC (((.(((....))).))) | 30.4 °C | -17 kcal/mol |
| GGCCCAGGAAACTGGACC ((.((((....)))).)) | 50.5 °C | -32.8 kcal/mol |
| GCTACCGAAAGGTGTAGC ((((((....)))..))) | 47.1 °C | -21.7 kcal/mol |
| GGAGCCCGAAAGGGTTCC (((.(((....))).))) | 68.4 °C | -25.7 kcal/mol |
| GATCTTCGCTAAGATC ((((((....)))))) | 43 °C | -34.2 kcal/mol |
| GATCCAATATTGGATC ((((((....)))))) | 52.2 °C | -41.7 kcal/mol |
| GTGACCGAAAGGTAGCAC ((((((....)))..))) | 36.1 °C | -16.9 kcal/mol |
| GAGGCCGAAAGGCTTCTC ((((((....)))..))) | 54.9 °C | -19.1 kcal/mol |
| GATCCAATGTTGGATC ((((((....)))))) | 52.6 °C | -35 kcal/mol |
| GATCATTGCGATGATC ((((((....)))))) | 51.8 °C | -38.8 kcal/mol |
| GGGAAAGGAAACCTTCCC (((((.(....).))))) | 39.2 °C | -28.2 kcal/mol |
| GCCGCTACGAAAGTAGGC (((..(((....)))))) | 51 °C | -18 kcal/mol |
| GATCAAATGCTTGATC ((((((....)))))) | 41.5 °C | -29.6 kcal/mol |
| GCACTGCGAAAGCACGGC ((..(((....)))..)) | 38.4 °C | -17.6 kcal/mol |
| GATCCCAGTCGGGATC ((((((....)))))) | 61.3 °C | -33.4 kcal/mol |
| GCGGGTGCGAAAGCACGC (((..(((....)))))) | 55.7 °C | -10.3 kcal/mol |
| GCGACCGAAAGGTCCGC ((((((....))).))) | 66.4 °C | -18.5 kcal/mol |
| GCTAACGAAAGTTGGAGC ((((((....)))..))) | 33.1 °C | -19.9 kcal/mol |
| GATCGTGTACACGATC ((((((....)))))) | 63.6 °C | -51.3 kcal/mol |

| Sequence | Tm [1] | folding enthalpy [2] |
| --- | --- | --- |
| GATCCCTGATGGGATC ((((((....)))))) | 59.8 °C | -41.1 kcal/mol |
| GATCCCTATCGGGATC ((((((....)))))) | 60.2 °C | -38 kcal/mol |
| GAACGGGGAAACCCGTCC (.(((((....))))).) | 42.5 °C | -11.7 kcal/mol |
| GATCGCAATAGCGATC ((((((....)))))) | 68.4 °C | -26 kcal/mol |
| GTGTCGACGAAAGTCCAC (((..(((....)))))) | 37.2 °C | -17.8 kcal/mol |
| GGCACTGGAAACGGTGTC (.(((.(....).))).) | 41.7 °C | -28.1 kcal/mol |
| GTTGTCGAAAGACGTAAC ((((((....)))..))) | 31.9 °C | -11.3 kcal/mol |
| GTTTAACGAAAGTTGAAC (((.(((....))).))) | 44.7 °C | -29.9 kcal/mol |
| CGATCCCGGAAACGGTCG (((..(((....)))))) | 30.7 °C | -19.9 kcal/mol |
| GCCAACGCGAAAGCGGGC (((..(((....)))))) | 63.4 °C | -16.4 kcal/mol |
| GGACCCGAAAGGGAGTCC ((((((....)))..))) | 49.9 °C | -20.9 kcal/mol |
| GATCCTACACAGGATC ((((((....)))))) | 51.6 °C | -35.9 kcal/mol |
| GCCCGAGGAAACCCGGAC (.(((.(....).))).) | 32.7 °C | -19.3 kcal/mol |
| GAACGGCGAAAGCCTTC (((.(((....)))))) | 39.3 °C | -12.4 kcal/mol |
| GTATGCGAAAGCAAATAC ((((((....)))..))) | 37.7 °C | -16.7 kcal/mol |
| GATCAGGCGTCTGATC ((((((....)))))) | 51 °C | -39.3 kcal/mol |
| GCGGATATCCGC ((((....)))) | 56.7 °C | -33.9 kcal/mol |
| GTCGGCGAAAGCCAGAC ((((((....))).))) | 59.4 °C | -16.4 kcal/mol |
| GCTTGTGGAAACATAGGC ((.(.((....)).).)) | 32 °C | -14.7 kcal/mol |
| GTGTCCACGAAAGTGCAC (((..(((....)))))) | 39.3 °C | -15.1 kcal/mol |
| GTAGTCGAAAGACGTTAC ((((((....)))..))) | 35 °C | -12.2 kcal/mol |
| GGGGACGAAAGTCTACCC ((((((....)))..))) | 47.2 °C | -17.9 kcal/mol |
| CGGCACGGAAACGTTCCG (((.(((....))).))) | 47.9 °C | -24.5 kcal/mol |

| Sequence | Tm [1] | folding enthalpy [2] |
| --- | --- | --- |
| GATCCACTGTTGGATC ((((((....)))))) | 49.9 °C | -30.4 kcal/mol |
| GAACCTGAAAAGGTTC ((((((....)))))) | 60.6 °C | -31.8 kcal/mol |
| GAGCGCGGAAACGTGCTC ((((.((....)).)))) | 65.6 °C | -32.3 kcal/mol |
| GATCCGATGGCGGATC ((((((....)))))) | 56.6 °C | -42.8 kcal/mol |
| GTCCACGAAAGTGTTGAC ((((((....)))..))) | 31.6 °C | -17 kcal/mol |
| GAGAGCGAAAGCTGCCTC ((((((....)))..))) | 27.4 °C | -11.1 kcal/mol |
| GCGAACTCTCGC ((((....)))) | 46.8 °C | -24.8 kcal/mol |
| GTTTCGGGAAACCGAAGC (.(((((....))))).) | 47.3 °C | -23.4 kcal/mol |
| GAGATGCGAAAGCAGCTC (((.(((....))).))) | 69.1 °C | -34.6 kcal/mol |
| GAATATGGAAACATATTC (((((((....))))))) | 48.1 °C | -35.1 kcal/mol |
| GCGTACGGAAACGTATGC ((.((((....)))).)) | 55.9 °C | -40.1 kcal/mol |
| GCGATCGAAAGATCCGC ((((((....))).))) | 52 °C | -28.8 kcal/mol |
| GCCCGGCGAAAGCGGTGC ((.(.((....)).).)) | 56.5 °C | -15.6 kcal/mol |
| GACAGAGCGAAAGCTGTC (((..(((....)))))) | 46.7 °C | -18.3 kcal/mol |
| GACGACGAAAGTCTGTC ((((((....))).))) | 51.4 °C | -24.4 kcal/mol |
| GCGACTCTCGC ((((...)))) | 49.3 °C | -22.2 kcal/mol |
| GGCCACGAAAGTGTTGCC ((((((....)))..))) | 49.9 °C | -16.7 kcal/mol |
| GACAACGAAAGTTGCGTC ((((((....)))..))) | 40.6 °C | -12.1 kcal/mol |
| GTTTACGAAAGTACAAAC ((((((....)))..))) | 26.2 °C | -10.6 kcal/mol |
| GGCCCCCGAAAGGGTGCC (((.(((....))).))) | 64.5 °C | -27.9 kcal/mol |
| GGCTATGGAAACGTAGCC (((((.(....).))))) | 52.6 °C | -46 kcal/mol |
| GGTGGGCCGAAAGGCACC (((..(((....)))))) | 50.5 °C | -10.5 kcal/mol |
| GATCATGCCGATGATC ((((((....)))))) | 49.5 °C | -40.8 kcal/mol |

| Sequence | Tm [1] | folding enthalpy [2] |
| --- | --- | --- |
| GTCACCGCGAAAGCGGAC (((..(((....)))))) | 26.5 °C | -5.92 kcal/mol |
| GCCGTAGGAAACTACAGC ((.((((....)))).)) | 39.6 °C | -11.7 kcal/mol |
| GATGTCACGAAAGTGATC (((..(((....)))))) | 28.4 °C | -11.8 kcal/mol |
| GATCGGTCCTCCGATC ((((((....)))))) | 59.9 °C | -38 kcal/mol |
| GAACTTGGAAACGAGTTC (((((.(....).))))) | 44.2 °C | -38 kcal/mol |
| GTCCGCGAAAGCGCTGAC ((((((....)))..))) | 38.2 °C | -10.6 kcal/mol |
| GATCAGTTCTCTGATC ((((((....)))))) | 52.1 °C | -42.1 kcal/mol |
| GTTTGCCGAAAGGCTAAC (((.(((....))).))) | 51.7 °C | -20.1 kcal/mol |
| GGCGCAACGAAAGTTGCC (((..(((....)))))) | 47 °C | -8.29 kcal/mol |
| GATCACTCGGTGATC ((((((...)))))) | 58.9 °C | -37.8 kcal/mol |
| GCGTCGCGAAAGCCTCGC (((..((....))..))) | 50.8 °C | -21.7 kcal/mol |
| GATCCGCGTCCGGATC ((((((....)))))) | 57.6 °C | -41.8 kcal/mol |
| GATGGCGAAAGCCAGATC ((((((....)))..))) | 50 °C | -15.7 kcal/mol |
| GGTGCAGGAAACTGCGCC ((.((((....)))).)) | 65.3 °C | -34.3 kcal/mol |
| GGCAGCGAAAGCTTCGCC ((((((....)))..))) | 49.1 °C | -17.4 kcal/mol |
| GTTCGGGGAAACCCAAAC (((.(((....))).))) | 36 °C | -23.8 kcal/mol |
| GCCCTGCGAAAGCTGCGC ((.(.((....)).).)) | 40.2 °C | -16.9 kcal/mol |
| GGGAGTCCGAAAGGACCC (((..(((....)))))) | 53.6 °C | -14 kcal/mol |
| GAGCCCGGAAACGGACTC (((.(((....))).))) | 52.4 °C | -33.1 kcal/mol |
| GGACCAGAAATGGTCC ((((((....)))))) | 63.7 °C | -43.7 kcal/mol |
| GCCCGGCGAAAGCTAGGC (((..((....))..))) | 56.7 °C | -21.5 kcal/mol |
| GACTAAGGAAACCTAGTC (((((.(....).))))) | 35.6 °C | -25.7 kcal/mol |
| GTCGTACGAAAGTAGGAC (((.(((....))).))) | 53.7 °C | -39.7 kcal/mol |
